For 60 compounds, viability results are on record in PubChem BioAssay AID719 (SRMLSC, 2007).

In all, about 85,000 compounds went through this assay and about 940 (1.1%) were called active. Many of the other results were omitted from the sample, so actives are more common in it than they were. A number with no mark means an inactive call.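 Rule for the calls: active = viability at or below 50% in the single dose screen; inactive = viability above 50%.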

This assay in a line: antiproliferative effect on LL 47 fibroblasts – human, LL 47 cells, CellTiter-Glo luminescence, primary screen (AID 719).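 Note: compound exposure lasted 72 h before the ATP readout; 100% = median luminescence of untreated cell-only wells.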 Particulars: LL 47 human lung fibroblast viability, ATP luminescence; at 10 µM; hits give low values. An outline of the steps: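 Signal: luminescent ATP detection, CellTiter-Glo; assay system: LL 47 human lung fibroblasts; input: 1,150 cells/well; incubation: overnight cell rest, 72 h compound treatment at 37 °C; measure: % viability versus median cells-only luminescence; medium: IMEM growth medium with 15% fetal bovine serum; dosing: compound addition at 0.1% DMSO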
Take `CCCc1[nH]nc2c1C(c1ccc(OC)c(Cn3nc(C)c(Br)c3C)c1)C(C#N)=C(N)O2` (stereo not given): the viability is 95.9%.
Take `CC(=O)Oc1ccc(NC(=O)CCC2CCCCC2)c(C(=O)O)c1`: the viability is 93.2%.
For `Nc1nonc1-c1nc2ccccc2n1Cc1ccc(F)cc1`, the viability is 52.3%.
With `Cn1c(C(=O)NCCN2CCc3ccccc3C2)cc2c(=O)[nH]c3ccccc3c21`, the viability was 93.3%.
Consider `Cc1ccc(-c2cc(C(=O)NCC3CCCO3)c3ccccc3n2)o1` (stereo not given), for which the viability was 98.3%.
In the case of `COCCn1c(SCc2nnc(-c3ccc(OC)c(OC)c3)o2)nc2sc3c(c2c1=O)CCC3`, the viability is 99.8%.
As to `CC(C)Cc1nc(N2CCOCC2)c(C#N)c2c1CCC2`, the viability is 90.7%.
Consider `O=C(c1ccccc1Oc1ccccc1)N1CCN(c2ccc(F)cc2)CC1`, for which the viability was 99.7%.
With `CN(C)c1ccnc2sc3c(=O)n(-c4ccc(Cl)cc4)cnc3c12` the figure was 102%; with `Cc1cc(=O)oc2cc(OCC3CC(c4ccccc4Cl)=NO3)ccc12` (stereo not given), 47.8% (active).
Turning to `Cc1cc2c(c(=O)n1Cc1ccco1)C(c1ccccc1)C(C#N)=C(N)O2` (stereo not given), the viability is 107%.
For `Cc1ccc(C)c(N2C(=O)CS/C2=N\NC(=O)c2ccccc2Cl)c1`, the viability was 101%.
As for `CCC(c1nnnn1C(C)(C)C)N(Cc1cc2cccc(C)c2n2nnnc12)C1CCCC1` (stereo not given), the viability was 95.7%.
Take `CC1=CC(C)(C)Nc2ccc(OC(=O)C(Cc3ccccc3)N3C(=O)C4CCCCC4C3=O)cc21` (stereo not given): the viability is 94.3%.
For `CC(C)CCNc1nc(N2CCCC2)c2c(c1C#N)CCN(C)C2`, the viability is 30.8% (active).
With `CCOC(=O)CSc1nnc(CNC(=O)c2ccco2)n1-c1ccc(F)cc1` the figure was 103%; with `OCCCN1c2ccccc2Nc2nnc(-c3ccccc3)cc21`, 89.3%; with `CC1(C)CC(=O)C=C(N2CCCC2)C1`, 112%.
Turning to `CC(=O)NC1=NN(C(C)=O)C(C)(c2ccc(Cl)s2)S1` (stereo not given), the viability was 67.1%.
Turning to `O=C(Cn1c(-c2cscn2)nc2ccccc21)Nc1ccc(Cl)cc1`, the viability is 90.7%.
With `Cc1ccc(OCC(=O)N/N=C\c2ccco2)c(C)c1`, the viability is 108%.
Consider `O=C(NCCN1CCN(Cc2ccccc2)CC1)c1cc2c(=O)[nH]c3ccccc3c2s1`, for which the viability is 42.8% (active).
Consider `O=C(Nc1cccc(NC(=O)c2ccco2)c1)c1cnccn1`, for which the viability was 103%.
For the compound `Cc1cc(C)c2c(n1)nn1c(N3CCOCC3)cc(C)nc21`, the viability is 82.4%.
Turning to `Cc1ccc(-c2noc(CSc3nnc(-c4ccncc4)n3-c3ccc(F)cc3)n2)cc1`, the viability was 80.8%.
Then `CCN(CC)C(=O)CSc1nnc(-c2cccc(OC)c2)o1`, with 101%.
Turning to `O=C(CSc1nnc(-c2ccccn2)n1-c1ccccc1)Nc1ccc2c(c1)OCO2`, the viability is 89.6%.
As for `CC1CCN(C(=O)c2cc3nc(C4CC4)cc(C(F)(F)F)n3n2)CC1`, the viability was 96.3%.
With `CCOc1ccc(NC(=O)C2CCCN(C(=O)Nc3ccccc3)C2)cc1` (stereo not given), the viability is 105%.
With `CC(=O)c1sc(NC(=O)c2ccc(C)cc2)nc1C`, the viability is 105%.
In the case of `COc1ccccc1N1CCN(C(=O)CN(Cc2ccc(Cl)cc2)S(C)(=O)=O)CC1`, the viability was 98.3%.
With `O=C(Cn1c(=O)sc2ccccc21)Nc1nc2c(s1)CCCC2`, the viability is 100%.
`COc1ccccc1NC1=NC(c2ccc(Cl)cc2)N=C(N)N1` (stereo not given): the viability was 45.8% (active).
As to `CCOc1cc(NC(=O)c2ccco2)c(OCC)cc1NC(=O)COc1ccccc1`, the viability is 99.7%.
As for `COC(=O)c1sc(NC(=O)c2ccc(OC)cc2OC)nc1C`, the viability is 91.9%.
Take `CCOC(=O)c1c(NC(=O)CCl)sc(C(=O)N(CC)CC)c1C`: the viability was 28% (active).
For `Nc1c(C(=O)NCc2ccccc2)nnn1Cc1cccc(Cl)c1`, the viability was 44.6% (active).
On to `COc1ccc(C2CC(c3cccs3)=Nc3ccccc3S2)cc1OC` (stereo not given), for which the viability was 93.6%.
As for `C=CCn1c(SCc2c(C)noc2C)nc2sc3c(c2c1=O)CCC(C)C3` (stereo not given), the viability is 47.2% (active).
Then `Cc1cc(O)cc(O)c1C(=O)Cc1cnn(-c2ccccc2)c1`, with 98.6%; and `CCNc1nc(NC(C)C)nc(OCCOC(=O)c2ccccc2)n1`, with 108%; and `Cc1ccc(-n2c(SCC(=O)Nc3ccc4c(c3)OCO4)nnc2-c2ccoc2C)cc1`, with 99%.
Turning to `CC1=CC(C)(C)Nc2ccc(OC(=O)CN3C(=O)C4CCCCC4C3=O)cc21` (stereo not given), the viability is 39.7% (active).
As for `COC(=O)c1cc(OC)ccc1-c1ccc(OC)cc1`, the viability was 90.1%.
Turning to `O=C(CSc1nnc(Cc2ccccc2)n1-c1ccccc1)N1CCOCC1`, the viability is 109%.
Then `COc1ccc(Nc2oc(-c3ccccc3Cl)nc2C#N)cc1`, with 23.1% (active); and `Cc1cc(Cl)c(S(=O)(=O)N(C)C)cc1OCC(N)=O`, with 101%.
For `O=C(NCCCn1ccnc1)Nc1ccc(Cl)cc1Cl`, the viability is 102%.
With `O=C(NCc1cccnc1)Nc1ccccc1F`, the viability was 96.7%.
With `COc1ccc(CN(CC(=O)NC2CCCC2)C(=O)CCC(=O)Nc2cc(C)on2)cc1` the figure was 101%; with `CCOC(=O)c1sc(NC(=O)c2ccncc2)nc1C`, 98.9%; with `CCOc1ccc(NS(=O)(=O)c2ccc(OCC(=O)NCCCOC)cc2)cc1`, 40.2% (active).
Turning to `CCCc1nc2sc3c(c2c(=O)n1NC(=O)CCCl)CCCC3`, the viability is 80.4%.
For the compound `CCN1CCc2c(C#N)c(NCc3ccccc3)nc(NCCO)c2C1`, the viability was 86.2%.
For the compound `CCOc1ccc(Cn2nnc(C(=O)Nc3ccc(OC)cc3OC)c2N)cc1`, the viability is 81.2%.
Consider `O=C(CC(O)(C(F)(F)F)C(F)(F)F)Nc1ccc(Cl)c(Cl)c1`, for which the viability is 22.4% (active).
Consider `CC(C)(C)NC(=O)Cn1c(SCC(=O)Nc2nccs2)nc2ccccc21`, for which the viability is 93.8%.
Then `Cc1cc(C)c2c(n1)nn1c(N3CCN(c4cccc(Cl)c4)CC3)cc(C)nc21`, with 36.8% (active); and `CCOc1cccc(-c2nnc3sc(COc4ccc(OC)cc4)nn23)c1`, with 99.8%.
With `O=C1CCCCC(=O)c2ccccc2N1` the figure was 96.7%.
